Assay results collected from several papers.
Lines come from different studies, so protocols differ.
Target: Focal adhesion kinase 1 (PTK2, Homo sapiens, UniProt Q05397)

SMILES | read-out | method | tested at | remaining binding
O=C(c1ccc(Nc2ncc(Cl)c(-c3ccc(Cl)s3)n2)cc1)N1CCC(N2CCCC2)CC1 | binding | competition with immobilised ligand | 1 µM | 41%
COc1cccc(CNC(=O)c2nc3scc(COCc4ccc(C(=O)O)cc4)c3c(=O)[nH]2)c1 | cell-free assay | competition with immobilised ligand | 1 µM | 100%
C[C@@H]1CN(c2ccc3ncc(-c4ccc5[nH]nc(C6CC6)c5c4)n3n2)C[C@H](C)O1 | binding | competition with immobilised ligand | 50 nM | 98%
Cc1c(C(=O)O)cc(-c2ccc(C3CCNCC3)cc2)c2ccc(-c3ccc(C(F)(F)F)cc3)cc12 | binding | competition with immobilised ligand | 1 µM | 100%
N[C@H]1CCN(c2nccc(-c3cnn4ncccc34)n2)C1 | binding | – | 1 µM | 100%
O=C(c1ccc(Nc2nccc(-c3cc4ccccc4s3)n2)cc1)N1CCC(N2CCCC2)CC1 | binding | competition with immobilised ligand | 1 µM | 81%
C[C@@H](c1ccc(-n2cnc3c(N)ncnc32)cc1)N1CCc2nn(C)c(Cc3ccccc3)c2C1=O | binding | competition with immobilised ligand | 0.1 µM | 87%
O=C(Nc1c[nH]nc1C(=O)NC1CCNCC1)c1cc(F)cc(F)c1 | binding | competition with immobilised ligand | 1 µM | 91%
COc1cc(-c2cn(C3CCc4ccccc4N(CC(F)(F)F)C3=O)nn2)ccc1-n1ccc(C)n1 (centres unmarked) | cell-free assay | competition with immobilised ligand | 1 µM | 100%
CN(C)c1nccc(-c2cnn3ncccc23)n1 | binding | – | 1 µM | 79%
c1ccc(N2CCN(Cc3nc4ccccc4[nH]3)CC2)nc1 | binding | competition with immobilised ligand | 1 µM | 86%
O=C(NCCCN1CCOCC1)c1ccc(Nc2ncc(Cl)c(-c3ccc(Cl)s3)n2)cc1 | binding | competition with immobilised ligand | 1 µM | 8.1%
N#Cc1ccccc1CSc1nnc2c(n1)[nH]c1ccccc12 | binding | competition with immobilised ligand | 10 µM | 98%
CCN1CCN(Cc2ccc(C(=O)Nc3ccc(C)c(Oc4ccc5c(c4)CC(=O)N5)c3)cc2C(F)(F)F)CC1 | binding | competition with immobilised ligand | 1 µM | 77%
Cc1cc(-c2cc(C(F)(F)F)ccc2O[C@H]2C[C@@]2(CNS(=O)(=O)c2ccc([N+](=O)[O-])cc2)c2ccc(F)cc2F)[nH]n1 | cell-free assay | competition with immobilised ligand | 0.3 µM | 22%
C[C@H]1CCN(c2nccc(-c3cnn4ncccc34)n2)C1 | binding | – | 1 µM | 100%
O=C(N[C@H]1CCCCC/C=C\C2C[C@@]2(C(=O)O)NC(=O)[C@@H]2C[C@@H](Oc3ccncc3)CN2C1=O)OC1CCCC1 (some centres unmarked) | binding | competition with immobilised ligand | 1 µM | 97%
CNC(=O)[C@@H]1CC[C@@H](n2c(-c3ccc4cnccc4c3)nc3ccc(C(=O)NCc4cccc(C(N)=O)c4)cc32)C1 | binding | competition with immobilised ligand | 1 µM | 92%
Nc1ncc2c(n1)-c1c([nH]c3ccc(C#CC4CC4)cc13)CCCC2 | binding | competition with immobilised ligand | 1 µM | 91%
O=C(NS(=O)(=O)c1ccc(NCC2CCOCC2)c([N+](=O)[O-])c1)c1ccc(N2CCN(Cc3ccc(C(F)(F)F)cc3-c3ccc(Cl)cc3)CC2)cc1Oc1cnc2[nH]ccc2c1 | cell-free assay | competition with immobilised ligand | 1 µM | 100%
CN(C)c1ncc(F)c(-c2cnn3ncccc23)n1 | binding | – | 1 µM | 100%
O=C(O)c1cc(-c2ccc(C3CCNCC3)cc2)c2ccc(-c3ccc(C(F)(F)F)cc3)cc2c1 | cell-free assay | competition with immobilised ligand | 1 µM | 100%
CN(CCCC(F)(F)F)c1nccc(-c2cnn3ncccc23)n1 | binding | – | 1 µM | 100%
